Data: ChEMBL document CHEMBL3352165 (Eur J Med Chem, 2014)
Active and inactive are the calls of the source. The calls are words filed in the database; no cut-off is given here.

How the values were obtained:
BT-474 [1] = assay: Induction of apoptosis in human BT474 cells at 1 uM incubated for 12 hrs by propidium iodide staining based flow cytometry (reference value: 1%); assay type: functional
[2] = molecular target: Vascular endothelial growth factor receptor 2 (Homo sapiens, UniProt P35968); assay: Inhibition of KDR phosphorylation (unknown origin) expressed in human HUVEC at 0.001 to 1 uM incubated for 2 hrs by Western blot method
Vascular endothelial growth factor receptor 2, sequence (P35968 whole entry): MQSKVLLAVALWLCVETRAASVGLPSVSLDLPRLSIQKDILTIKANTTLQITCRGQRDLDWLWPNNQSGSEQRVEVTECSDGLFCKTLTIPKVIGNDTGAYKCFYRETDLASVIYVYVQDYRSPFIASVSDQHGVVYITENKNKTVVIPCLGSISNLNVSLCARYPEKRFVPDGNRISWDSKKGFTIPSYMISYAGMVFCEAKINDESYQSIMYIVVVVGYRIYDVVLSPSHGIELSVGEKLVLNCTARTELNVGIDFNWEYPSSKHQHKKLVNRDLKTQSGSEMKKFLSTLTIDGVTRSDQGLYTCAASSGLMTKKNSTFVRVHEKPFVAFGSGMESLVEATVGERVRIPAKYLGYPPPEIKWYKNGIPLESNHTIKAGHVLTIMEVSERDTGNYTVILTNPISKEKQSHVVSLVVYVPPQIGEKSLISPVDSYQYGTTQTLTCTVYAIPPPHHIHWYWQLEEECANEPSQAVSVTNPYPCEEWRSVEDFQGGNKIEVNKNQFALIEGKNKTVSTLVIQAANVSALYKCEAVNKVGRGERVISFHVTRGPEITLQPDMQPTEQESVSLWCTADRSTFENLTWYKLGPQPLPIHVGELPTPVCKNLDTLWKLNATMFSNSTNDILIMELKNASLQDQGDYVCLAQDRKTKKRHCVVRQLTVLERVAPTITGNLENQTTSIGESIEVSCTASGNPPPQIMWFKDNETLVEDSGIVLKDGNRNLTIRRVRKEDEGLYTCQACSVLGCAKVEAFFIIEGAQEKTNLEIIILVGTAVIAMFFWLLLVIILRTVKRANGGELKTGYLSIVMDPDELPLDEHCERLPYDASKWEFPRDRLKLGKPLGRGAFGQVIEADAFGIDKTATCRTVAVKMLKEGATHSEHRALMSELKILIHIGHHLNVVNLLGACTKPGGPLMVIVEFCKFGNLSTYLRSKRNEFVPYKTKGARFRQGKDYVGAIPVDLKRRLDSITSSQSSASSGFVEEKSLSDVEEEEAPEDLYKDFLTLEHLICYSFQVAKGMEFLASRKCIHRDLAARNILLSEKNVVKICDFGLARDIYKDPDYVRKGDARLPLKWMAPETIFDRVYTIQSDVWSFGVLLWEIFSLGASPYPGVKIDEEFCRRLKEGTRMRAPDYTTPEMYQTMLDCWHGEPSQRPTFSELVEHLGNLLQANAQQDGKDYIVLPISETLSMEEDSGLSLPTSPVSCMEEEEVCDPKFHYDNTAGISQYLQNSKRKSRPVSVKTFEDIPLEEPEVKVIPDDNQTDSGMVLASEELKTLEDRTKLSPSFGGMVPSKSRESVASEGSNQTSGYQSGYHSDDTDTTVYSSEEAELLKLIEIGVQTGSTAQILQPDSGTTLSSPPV

[3] = molecular target: T1, Receptor tyrosine-protein kinase erbB-2 (Homo sapiens, UniProt P04626); details: BT-474, 0.001 to 10 uM
T1 sequence (P04626 whole entry): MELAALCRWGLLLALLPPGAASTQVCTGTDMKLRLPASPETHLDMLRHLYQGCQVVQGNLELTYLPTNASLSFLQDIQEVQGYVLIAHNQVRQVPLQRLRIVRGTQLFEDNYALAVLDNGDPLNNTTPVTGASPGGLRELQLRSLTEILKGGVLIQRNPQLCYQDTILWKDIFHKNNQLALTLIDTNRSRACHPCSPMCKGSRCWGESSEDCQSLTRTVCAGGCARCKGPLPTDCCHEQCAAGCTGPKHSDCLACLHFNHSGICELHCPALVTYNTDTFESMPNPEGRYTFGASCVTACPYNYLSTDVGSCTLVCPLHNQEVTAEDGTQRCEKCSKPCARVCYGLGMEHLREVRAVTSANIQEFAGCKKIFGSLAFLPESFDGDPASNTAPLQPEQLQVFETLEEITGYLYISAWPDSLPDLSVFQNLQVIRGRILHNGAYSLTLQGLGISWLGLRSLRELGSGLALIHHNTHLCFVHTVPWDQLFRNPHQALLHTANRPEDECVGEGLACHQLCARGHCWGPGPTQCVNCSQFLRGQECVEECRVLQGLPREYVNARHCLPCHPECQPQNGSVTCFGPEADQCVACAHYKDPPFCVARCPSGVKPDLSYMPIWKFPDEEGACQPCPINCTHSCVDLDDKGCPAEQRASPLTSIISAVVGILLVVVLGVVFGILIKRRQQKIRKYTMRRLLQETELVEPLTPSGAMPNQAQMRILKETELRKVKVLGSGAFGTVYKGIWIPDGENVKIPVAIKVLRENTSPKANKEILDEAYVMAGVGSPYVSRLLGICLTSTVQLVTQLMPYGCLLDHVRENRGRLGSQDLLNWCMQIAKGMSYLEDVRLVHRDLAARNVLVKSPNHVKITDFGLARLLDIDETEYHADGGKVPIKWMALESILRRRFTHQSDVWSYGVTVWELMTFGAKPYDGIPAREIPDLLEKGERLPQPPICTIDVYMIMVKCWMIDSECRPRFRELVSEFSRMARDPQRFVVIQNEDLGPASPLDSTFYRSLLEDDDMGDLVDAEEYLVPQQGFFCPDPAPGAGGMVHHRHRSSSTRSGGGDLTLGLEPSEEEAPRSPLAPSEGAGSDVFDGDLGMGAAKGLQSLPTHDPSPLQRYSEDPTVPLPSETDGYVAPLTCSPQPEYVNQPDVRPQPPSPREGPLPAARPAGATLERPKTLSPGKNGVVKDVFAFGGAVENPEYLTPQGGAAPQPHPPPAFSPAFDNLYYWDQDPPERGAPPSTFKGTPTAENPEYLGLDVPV

BT-474 [4] = assay: Induction of cell cycle arrest in human BT474 cells assessed as accumulation at G2/M phase at 1 uM incubated for 12 hrs by propidium iodide staining based flow cytometry (reference value: 14%); assay type: functional
MDA-MB-453 = assay: cells; details: Homo sapiens, MDA-MB-453, 72 h
BT-474 [5] = assay: Induction of cell cycle arrest in human BT474 cells assessed as accumulation at G2/M phase at 0.01 uM incubated for 12 hrs by propidium iodide staining based flow cytometry (reference value: 14%); assay type: functional
cells [6] = details: Homo sapiens, Calu-3, 72 h
BT-474 [7] = assay: Induction of cell cycle arrest in human BT474 cells assessed as accumulation at G1 phase at 0.1 uM incubated for 12 hrs by propidium iodide staining based flow cytometry (reference value: 67%); assay type: functional
BT-474 [8] = assay: Induction of cell cycle arrest in human BT474 cells assessed as accumulation at G1 phase at 10 uM incubated for 12 hrs by propidium iodide staining based flow cytometry (reference value: 67%); assay type: functional
BT-474 [9] = assay: Induction of cell cycle arrest in human BT474 cells assessed as accumulation at G2/M phase at 10 uM incubated for 12 hrs by propidium iodide staining based flow cytometry (reference value: 14%); assay type: functional
BT-474 [10] = assay: Induction of cell cycle arrest in human BT474 cells assessed as accumulation at S phase at 0.1 uM incubated for 12 hrs by propidium iodide staining based flow cytometry (reference value: 19%); assay type: functional
cells [11] = details: Homo sapiens, SK-OV-3, 72 h
[12] = molecular target: T1, Receptor tyrosine-protein kinase erbB-2; details: BT-474, 0.001 to 10 uM; remark: listed apart in the source
A-431 = assay: Cytotoxicity against human A431 cells assessed as inhibition of cell growth after 72 hrs by sulforhodamine B assay; assay type: functional, cell-based; details: A-431, 72 h
How it was run: (§1)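 Cells grown in RPMI-1640 with 5% FBS and plated at 5.0×10^4/ml. Next day exposed to 0.5–5000 ng/ml for 3 days. Survival read by sulforhodamine B staining. IC50 taken from growth curves; mean of at least three determinations.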

BT-474 [13] = assay: Induction of cell cycle arrest in human BT474 cells assessed as accumulation at G1 phase at 1 uM incubated for 12 hrs by propidium iodide staining based flow cytometry (reference value: 67%); assay type: functional
BT-474 [14] = assay: Induction of apoptosis in human BT474 cells at 0.01 uM incubated for 12 hrs by propidium iodide staining based flow cytometry (reference value: 1%); assay type: functional
Mus musculus [15] = assay: Toxicity in human Calu3 cells xenografted BALB/cA mouse assessed as body weight loss at 100 mg/kg, po measured every other day for 21 days; assay type: organism-based, Calu-3; design: dose 100 mg/kg, route oral; details: in vivo, 504 h
How it was run: (§2)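 Female BALB/cA nude mice, 6–7 weeks old, implanted s.c. on the mid-right flank with 2×10^6 Calu-3 cells in 0.2 ml PBS. At 60–150 mm³ tumour volume, mice randomised into six per treatment group (twelve vehicle controls). Oral dosing in 0.5% CMC aqueous solution with 0.1% Tween-80. Body weight recorded every other day for 21 d.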

[16] = molecular target: Mast/stem cell growth factor receptor Kit (Homo sapiens, UniProt P10721); assay: Inhibition of c-KIT phosphorylation (unknown origin) expressed in human NCI-H526 cells at 0.001 to 1 uM incubated for 2 hrs by Western blot method
Mast/stem cell growth factor receptor Kit, sequence (P10721 whole entry): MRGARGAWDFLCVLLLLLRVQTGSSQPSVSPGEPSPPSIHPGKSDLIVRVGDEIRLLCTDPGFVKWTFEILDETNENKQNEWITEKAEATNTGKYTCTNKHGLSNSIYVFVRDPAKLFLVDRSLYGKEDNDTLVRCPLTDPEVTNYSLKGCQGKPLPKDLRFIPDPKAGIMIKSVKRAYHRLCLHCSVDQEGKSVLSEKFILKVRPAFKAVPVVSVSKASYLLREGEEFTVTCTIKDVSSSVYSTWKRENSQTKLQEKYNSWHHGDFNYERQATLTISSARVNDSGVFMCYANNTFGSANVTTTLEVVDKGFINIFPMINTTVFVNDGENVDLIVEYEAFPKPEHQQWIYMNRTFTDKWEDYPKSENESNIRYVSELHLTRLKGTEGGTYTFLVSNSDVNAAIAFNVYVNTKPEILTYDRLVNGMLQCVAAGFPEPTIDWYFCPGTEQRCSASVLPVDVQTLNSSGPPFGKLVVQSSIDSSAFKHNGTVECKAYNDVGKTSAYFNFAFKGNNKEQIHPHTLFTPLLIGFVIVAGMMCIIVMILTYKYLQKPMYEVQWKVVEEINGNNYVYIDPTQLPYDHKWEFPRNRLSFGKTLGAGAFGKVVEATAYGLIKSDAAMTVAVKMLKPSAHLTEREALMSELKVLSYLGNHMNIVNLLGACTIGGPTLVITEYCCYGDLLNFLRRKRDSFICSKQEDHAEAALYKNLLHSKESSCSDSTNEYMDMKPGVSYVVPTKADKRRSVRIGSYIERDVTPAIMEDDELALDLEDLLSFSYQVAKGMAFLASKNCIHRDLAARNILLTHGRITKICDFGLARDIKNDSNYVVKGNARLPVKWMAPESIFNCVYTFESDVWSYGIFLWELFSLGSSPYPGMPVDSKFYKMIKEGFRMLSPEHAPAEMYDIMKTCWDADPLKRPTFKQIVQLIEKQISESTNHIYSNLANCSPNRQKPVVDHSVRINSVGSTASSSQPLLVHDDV

[17] = Antitumor activity against human Calu3 cells xenografted in BALB/cA mouse assessed as tumor growth inhibition at 200 mg/kg, po; assay type: functional; details: Calu-3, read-out: TGI
How it was run: (§3)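 Female BALB/cA nude mice, 6–7 weeks old, implanted s.c. on midright side with 2×10^6 Calu-3 cells in 0.2 ml PBS. Grouped at 60–150 mm³ tumour volume (6 per treated group, 12 vehicle). Oral dosing in 0.5% CMC with 0.1% Tween-80. Caliper volume = L×W²×0.5; inhibition = (1 − T/C)×100% on relative tumour volume; weight tracked for 21 d.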

BT-474 [18] = assay: Induction of cell cycle arrest in human BT474 cells assessed as accumulation at G2/M phase at 0.001 uM incubated for 12 hrs by propidium iodide staining based flow cytometry (reference value: 14%); assay type: functional
BT-474 [19] = assay: Induction of cell cycle arrest in human BT474 cells assessed as accumulation at G1 phase at 0.01 uM incubated for 12 hrs by propidium iodide staining based flow cytometry (reference value: 67%); assay type: functional
BT-474 [20] = assay: Cytotoxicity against human BT474 cells assessed as inhibition of cell growth after 72 hrs by sulforhodamine B assay; assay type: functional, cell-based; details: BT-474, 72 h; how it was run: as §1
NCI-H460 = assay: cells; details: Homo sapiens, NCI-H460, 72 h
[21] = Cytotoxicity against human SKBR3 cells assessed as inhibition of cell growth after 72 hrs by sulforhodamine B assay; assay type: functional, cell-based; details: SK-BR-3, 72 h; how it was run: as §1
[22] = Antitumor activity against human Calu3 cells xenografted in BALB/cA mouse assessed as tumor growth inhibition at 100 mg/kg, po; assay type: functional; details: Calu-3, read-out: TGI; how it was run: as §3
BT-474 [23] = assay: Induction of cell cycle arrest in human BT474 cells assessed as accumulation at G2/M phase at 0.1 uM incubated for 12 hrs by propidium iodide staining based flow cytometry (reference value: 14%); assay type: functional
[24] = molecular target: T1, Receptor tyrosine-protein kinase erbB-2; details: BT-474, 0.001 to 10 uM; remark: listed apart in the source
MDA-MB-231 = assay: cells; details: Homo sapiens, MDA-MB-231, 72 h
Mus musculus [25] = assay: Toxicity in human Calu3 cells xenografted BALB/cA mouse assessed as body weight loss at 200 mg/kg, po measured every other day for 21 days; assay type: organism-based, Calu-3; design: dose 200 mg/kg, route oral; details: in vivo, 504 h; how it was run: as §2
BT-474 [26] = assay: Induction of cell cycle arrest in human BT474 cells assessed as accumulation at G1 phase at 0.001 uM incubated for 12 hrs by propidium iodide staining based flow cytometry (reference value: 67%); assay type: functional
BT-474 [27] = assay: Induction of cell cycle arrest in human BT474 cells assessed as accumulation at S phase at 0.01 uM incubated for 12 hrs by propidium iodide staining based flow cytometry (reference value: 19%); assay type: functional
BT-474 [28] = assay: Induction of cell cycle arrest in human BT474 cells assessed as accumulation at S phase at 0.001 uM incubated for 12 hrs by propidium iodide staining based flow cytometry (reference value: 19%); assay type: functional
BT-474 [29] = assay: Induction of apoptosis in human BT474 cells at 10 uM incubated for 12 hrs by propidium iodide staining based flow cytometry (reference value: 1%); assay type: functional
MRC5 = assay: cells; details: Homo sapiens, MRC5, 72 h
[30] = molecular target: Platelet-derived growth factor receptor beta (Homo sapiens, UniProt P09619); assay: Inhibition of PDGFRbeta phosphorylation (unknown origin) expressed in human U87MG cells at 0.001 to 1 uM incubated for 2 hrs by Western blot method; details: U-87MG ATCC
Platelet-derived growth factor receptor beta, sequence (P09619 whole entry): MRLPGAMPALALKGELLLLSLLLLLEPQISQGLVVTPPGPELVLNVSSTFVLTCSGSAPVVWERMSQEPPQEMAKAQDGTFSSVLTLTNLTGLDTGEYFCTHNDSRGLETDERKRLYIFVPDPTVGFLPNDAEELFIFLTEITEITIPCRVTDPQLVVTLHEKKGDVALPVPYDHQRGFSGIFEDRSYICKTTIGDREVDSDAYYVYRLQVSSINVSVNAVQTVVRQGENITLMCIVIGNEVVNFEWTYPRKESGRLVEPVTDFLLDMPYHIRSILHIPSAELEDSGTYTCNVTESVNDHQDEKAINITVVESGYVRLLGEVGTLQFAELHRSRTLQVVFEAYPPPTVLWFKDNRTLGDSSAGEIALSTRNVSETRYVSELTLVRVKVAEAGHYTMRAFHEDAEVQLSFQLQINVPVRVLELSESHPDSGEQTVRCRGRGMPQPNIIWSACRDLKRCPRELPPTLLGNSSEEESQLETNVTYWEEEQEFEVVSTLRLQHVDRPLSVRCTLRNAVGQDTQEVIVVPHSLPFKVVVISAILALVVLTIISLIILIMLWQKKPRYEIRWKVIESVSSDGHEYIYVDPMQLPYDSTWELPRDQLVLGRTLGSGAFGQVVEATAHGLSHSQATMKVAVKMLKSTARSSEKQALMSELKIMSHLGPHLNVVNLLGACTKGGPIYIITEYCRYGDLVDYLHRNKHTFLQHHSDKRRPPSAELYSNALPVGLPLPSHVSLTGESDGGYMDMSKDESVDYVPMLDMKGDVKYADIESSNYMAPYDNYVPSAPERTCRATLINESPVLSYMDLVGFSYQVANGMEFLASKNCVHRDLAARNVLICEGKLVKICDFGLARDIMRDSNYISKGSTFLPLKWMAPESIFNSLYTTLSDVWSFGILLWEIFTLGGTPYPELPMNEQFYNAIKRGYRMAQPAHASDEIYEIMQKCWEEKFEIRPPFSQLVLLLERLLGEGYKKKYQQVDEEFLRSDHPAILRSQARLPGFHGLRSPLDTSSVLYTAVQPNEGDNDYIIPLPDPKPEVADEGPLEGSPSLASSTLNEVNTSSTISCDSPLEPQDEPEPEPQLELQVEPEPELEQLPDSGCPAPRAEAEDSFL

MCF7 = assay: Cytotoxicity against human MCF7 cells assessed as inhibition of cell growth after 72 hrs by sulforhodamine B assay; assay type: functional, cell-based; details: MCF7, 72 h; how it was run: as §1
BT-474 [31] = assay: Induction of apoptosis in human BT474 cells at 0.1 uM incubated for 12 hrs by propidium iodide staining based flow cytometry (reference value: 1%); assay type: functional
BT-474 [32] = assay: Induction of cell cycle arrest in human BT474 cells assessed as accumulation at S phase at 10 uM incubated for 12 hrs by propidium iodide staining based flow cytometry (reference value: 19%); assay type: functional
BT-474 [33] = assay: Induction of apoptosis in human BT474 cells at 0.001 uM incubated for 12 hrs by propidium iodide staining based flow cytometry (reference value: 1%); assay type: functional
BT-474 [34] = assay: Induction of cell cycle arrest in human BT474 cells assessed as accumulation at S phase at 1 uM incubated for 12 hrs by propidium iodide staining based flow cytometry (reference value: 19%); assay type: functional

- inhibition [2]: inactive
- inhibition [3]: Active
- IC50 (MDA-MB-453): 190 nM
- IC50 (cells [6]): 230 nM
- IC50 (cells [11]): 590 nM
- inhibition [12]: Active
- inhibition [16]: inactive
- IC50 (NCI-H460): > 100000 nM
- inhibition [24]: Active
- IC50 (MDA-MB-231): > 100000 nM
- inhibition [30]: inactive
SMILES: CS(=O)(=O)CCNCc1ccc(-c2ccc3ncnc(Nc4ccc(OCc5cccc(F)c5)c(Cl)c4)c3c2)o1 [LAPATINIB]
- Activity (BT-474 [1]): 6%
- Activity (BT-474 [4]): 10%
- Activity (BT-474 [5]): 11%
- Activity (BT-474 [7]): 84%
- Activity (BT-474 [8]): 81%
- Activity (BT-474 [9]): 11%
- Activity (BT-474 [10]): 6%
- IC50 (A-431): 643 nM
- Activity (BT-474 [13]): 84%
- Activity (BT-474 [14]): 1%
- Activity (Mus musculus [15]): Non-toxic
- inhibition in vivo at 200 mg/kg [17]: 70%
- Activity (BT-474 [18]): 14%
- Activity (BT-474 [19]): 82%
- IC50 (BT-474 [20]): 63.9 nM
- IC50 [21]: 30.1 nM
- inhibition in vivo at 100 mg/kg [22]: 56%
- Activity (BT-474 [23]): 10%
- Activity (Mus musculus [25]): Non-toxic
- Activity (BT-474 [26]): 71%
- Activity (BT-474 [27]): 7%
- Activity (BT-474 [28]): 15%
- Activity (BT-474 [29]): 13%
- IC50 (MRC5): > 100000 nM
- IC50 (MCF7): 8470 nM
- Activity (BT-474 [31]): 4%
- Activity (BT-474 [32]): 8%
- Activity (BT-474 [33]): 1%
- Activity (BT-474 [34]): 6%
